In ChEMBL document CHEMBL4513216, “Probing the Open Global Health Chemical Diversity Library for Multistage-Active Starting Points for Next-Generation Antimalarials” (ACS Infect Dis, 2020):

Experiment: Toxicity liver stage against HepG2, at 10uM
Assay type: cell-based
Design: test concentration 10 uM, cell line HepG2-A16-CD81EGFP
Settings: human, HepG2-A16-CD81EGFP cells; read-out: INHIBITION
Procedure, shortened: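 Uninfected HepG2-A16-CD81EGFP cells, 3 × 10^3 per well, 1536-well, plated on prespotted compound at 10 μM final, parasite-free screening media added to match infected plates; puromycin 10 μM positive, DMSO 0.5% negative; run in parallel with 48 h PbLuc assay at 37 °C, 5% CO2; viability by CellTiter-Glo luminescence, normalized to controls.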

SMILES	cytotoxicity at 10 µM
COC(=O)CC1c2cccnc2C(=O)N1Cc1ccccc1 (stereo not given)	1.19%
COc1ccc(-c2noc(C(N)CCSC)n2)cc1 (stereo not given)	-7.27%
O=C(NCCc1c[nH]cn1)c1ccc2c(c1)C(=O)N(C1CCCC1)C2=O	-6.09%
O=S(=O)(c1c(F)cccc1F)N1CCC(Cn2cccn2)CC1	-11.9%
COc1nn(C)cc1C(=O)NCC1(O)CCc2ccccc2C1 (stereo not given)	-6.98%
Cc1cc(C(O)CCNS(=O)(=O)c2ccc(Cl)s2)c(C)o1 (stereo not given)	-3.95%
Cc1nnc(C[C@@H]2COC[C@H]3CN(C(=O)C4=CCCC4)C[C@@H]23)o1	-5.86%
CC(C)CNC(=O)c1cc2c(s1)CCN2Cc1cccnc1	-6.16%
Cn1cc(CN2CCO[C@H]3C(Cn4cccn4)CC[C@@H]32)cn1 (stereo not given in full)	-3.12%
CC(=O)N1CCC2(CC1)CNc1ccc(F)cc12	1.63%
O=C(c1cc(-c2ccn(CC3CC3)n2)n2ccccc12)N1CCOCC1	9.76%
CCN(CC)[C@@H]1CN(Cc2cnn(C)c2)[C@@H]2COC[C@H]12	8.61%
O=C(C1CC=CC1)N1CC[C@H]2[C@@H]1CCC(=O)N2c1ccccc1	8.88%
O=C(CC1CCCC1)NCCn1ccc(-c2ccncc2)n1	5.97%
CC(=O)N1CCN(c2ncnc3cc4c(cc23)OCCO4)CC1	13.4%
CCN1CCN(c2nsc(-c3cccnc3)c2C#N)CC1	-4.2%
CCn1nc(C)c2nc(C(C)C)nc(NCc3ccccn3)c21	7.09%
CN(Cc1cnn(C)c1)C(=O)c1cc(C(F)(F)F)n(C)n1	8.52%
CC1(C(=O)N2CCN(c3cnccn3)CC2)CNCCO1 (stereo not given)	6.99%
CCc1nnc(Nc2cccc(C3CCN(c4cnccn4)CC3)n2)s1	-26.5%
CCCC(=O)N1CCC(c2cc3n(n2)[C@@H](C(F)(F)F)C[C@@H](C)N3)CC1	-10.3%
O=c1[nH]c2ccccc2cc1CNCCCN1CCOCC1	-17.5%

SMILES	cytotoxicity at 10 µM
O=C1NCC2(CCCN(Cc3ccncc3)C2)Oc2ccccc21 (stereo not given)	-13.8%
O=C(O)C1(Cc2cc(-c3cccc(F)c3)no2)CCOCC1	-4.97%
O=C(c1ccnnc1)N1C[C@@H]2CC[C@H](Oc3cccc(F)c3)[C@@H]2C1	2.37%
Cc1n[nH]c(C2CN(CCNC3CCCCC3)CCO2)n1 (stereo not given)	-8.29%
CC(OCC1CC1)C(=O)Nc1cccc(C(=O)Nc2ccccn2)c1 (stereo not given)	2.56%
CC1CN(CC(=O)NCc2ccc(F)cc2)CCN1c1nccs1 (stereo not given)	-1.22%
Cc1ccc(F)c2c1CCCN2C(=O)Cc1c(C)nn(C)c1C	13.6%
CC(C)Cc1noc(CNc2cc3c(cc2Cl)OCCCO3)n1	6.48%
O=C(CC1CCN(CCN2CCCCC2)CC1)N1CCOCC1	-3.91%
COC(=O)CNC(=O)CCc1cc(Cl)cs1	-5.31%
N#Cc1ccc(SCCC(=O)O)cc1	-2.85%
O=C(NCC1CCOC1)c1cc(-c2ccc(F)cc2)[nH]n1 (stereo not given)	-6.96%
CC(C)c1noc(C(C)N2CCC(c3nc4ccccc4[nH]3)CC2)n1 (stereo not given)	-3.17%
O=C1OCCCN1Cc1nc(-c2ccncc2)no1	6.77%
CCc1nnc(C(C)N2CCCN(C(=O)OCC(C)C)CC2)o1 (stereo not given)	4.96%
Cc1c(COC(C)C)cccc1NC(=O)N1CCC(N2CCCC2)C1 (stereo not given)	-5.56%
CCC(NCCn1cccn1)C(=O)Nc1cc(C)on1 (stereo not given)	13.4%
CC(C)c1ccc(/C=C/CC(=O)NC2CCN(C(N)=O)C2)cc1 (stereo not given)	0.838%
c1ccc(C2(CNCc3cnc(N4CCOCC4)nc3)CC2)cc1	-0.813%
Cc1ccccc1CC(C)(C)NC(=O)c1cccc(OCC(N)=O)c1	2.93%
O=C(Cc1cccs1)NS(=O)(=O)c1cccc2cnccc12	-14.6%
O=C(c1sccc1C1CC1)N1CCN(c2nccs2)CC1	1.41%

SMILES	cytotoxicity at 10 µM
CC(=O)c1c(F)cccc1NC1CCN(C(=O)C2CCCCC2)CC1	20.7%
O=C(CN1CSCC1=O)NCC1CCN(c2ccccc2)C1 (stereo not given)	1.19%
COc1cc(NC(=O)NC2CC2)ccc1N1CCOC1=O	-6.44%
COc1ccc2[nH]cc(C3CCN(CCC(N)=O)CC3)c2c1	-1.22%
CCS(=O)(=O)CC(=O)NC1CCc2nccn2C1 (stereo not given)	17.1%
COCCS(=O)(=O)N1CCN(c2cccc(O)c2)CC1	5.33%
CNC(=O)COc1nc(C(C)(C)C)no1	-0.425%
Cc1c(C(=O)NCCC(C)C)nnn1-c1cccc2c1CCN(C)C2	1.31%
CCC(C)(C)NC(=O)c1nnn(-c2cccc3c2CCN(C)C3)c1C	-0.663%
O=C(CCN1CCC(C(=O)c2cc(F)ccc2F)CC1)NC1CCCC1	4.76%
CC(C)S(=O)(=O)NC(=O)c1cc(-c2cccc(Cl)c2)no1	10%
Cc1nn(C)c(N2CCOCC2)c1CNC(C)c1ccccn1 (stereo not given)	-10.7%
Cc1cc(F)ccc1-n1cc(O)c(C(=O)NCC[S+](C)[O-])n1 (stereo not given)	9.38%
CC1CCCN(C(=O)NCC(F)F)C1 (stereo not given)	13.6%
Cn1c(=O)oc2cc(Nc3nccnc3C#N)ccc21	2.14%
Cn1nc(Br)c2c(NCCS(N)(=O)=O)ncnc21	15.8%
Cc1nnc2n1CCN(C(=O)CN1C(=O)C(C)Oc3ccccc31)C2 (stereo not given)	-0.905%
COc1cc2c(c(OC)c1OC)CCN(CCn1nc(C)cc1C)CC2	12.9%
Cc1ccc(S(=O)(=O)NC(=O)CCOCc2ccccc2)s1	-11.2%
Cc1cnn(CC(=O)NC2CCCc3cc(OC(F)F)ccc32)c1 (stereo not given)	-0.653%
CNS(=O)(=O)c1ccc(CNC(=O)N(C)CC(O)COC)cc1 (stereo not given)	-1.22%
CC(C)c1noc(CCNC(=O)N2CCC(O)(C(F)(F)F)C2)n1 (stereo not given)	9.74%

SMILES	cytotoxicity at 10 µM
N#Cc1cnn(CCN2CCOC(CNc3cccnn3)C2)c1 (stereo not given)	-3.85%
CC(C)c1nn(C)c(N(C)C)c1CNC1CCC(O)CC1 (stereo not given)	1.63%
CCN(C)C(C(=O)Nc1ccc2c(c1)CCC(=O)N2)c1ccccc1 (stereo not given)	-1.45%
COCC(C)N(C)C(=O)NC1CCN(S(C)(=O)=O)CC1 (stereo not given)	5.36%
Cc1cccc(N(CC(=O)N2CCCCC2)Cc2ccno2)c1	3.1%
CCN1Cc2ccccc2CC2(CCN(CC3CCC3)CC2)C1=O	4.15%
Cc1cc(C(=O)NC2CCc3c(ccc(=O)n3CC3CC3)C2)no1 (stereo not given)	2.62%
CN1CC2(CCN(C(=O)Cn3ncc4ccccc4c3=O)CC2)OC1=O	-2.96%
O=C1CC(C(=O)NCCN2CCOC2=O)c2cc(F)ccc2N1 (stereo not given)	-0.511%
CCCOC1CCCN(C(=O)Cn2cccc(C(F)(F)F)c2=O)C1 (stereo not given)	-0.912%
Cc1cc(NCc2nnc3n2CCC3)n2nc(C)c(C)c2n1	1.16%
Cc1ccc(CN(CCN(C)C)Cc2nc3ccccc3[nH]2)s1	3.34%
COc1cccc(-c2cc(CN)ccc2F)c1F	-12.4%
Cc1cc(C)n(CCC(=O)N2CCCCC2c2nccs2)n1 (stereo not given)	10.3%
CN(C)S(=O)(=O)N1CC[C@]2(O)CCN(c3cc(C#N)ccn3)C[C@@H]2C1	12.3%
Cc1ncc(S(C)(=O)=O)c(N2CCCN(Cc3ccccn3)CC2)n1	1.46%
CN(C)CCN1CC2(CCCN(c3ccc(Cl)cn3)C2)CCC1=O (stereo not given)	2.69%
CCN(CC)Cc1cc(C(=O)N2CC[C@@]3(O)CCCC[C@H]3C2)c(C)o1	2.93%
O=C1CCC2(CCCN(c3ncc(Cl)cc3F)C2)CN1CC1CC1 (stereo not given)	5.98%
Cc1ccc(CN2CCN(c3ncccc3C(N)=O)CC2CCO)cc1 (stereo not given)	-13.3%
CNS(=O)(=O)CCNc1cc(C)nc2cc(C)nn12	6.95%
Cc1nn(C)c2ncnc(N(C)CC3CCN(CC(C)C)C3)c12 (stereo not given)	-5.79%

SMILES	cytotoxicity at 10 µM
Cc1ocnc1C(=O)N1CC[C@@]2(O)CCN(C(=O)N3CCCC3)C[C@H]2C1	-7.96%
CCCc1cc(=O)[nH]c(-c2cccc(CN3CCN4CCCC4C3)c2)n1 (stereo not given)	-15.2%
COCC[C@]1(O)CCN(C2CCN(C(=O)C3CCC3)CC2)C[C@H]1C	0.866%
CC(=O)c1cc(CN2C[C@@H](C(=O)O)[C@H](c3cccnc3)C2)cs1	4.11%
CC(C)c1nnc2n1CCN(CC(=O)Nc1sccc1C#N)C2	-2.6%
COc1ccccc1OCCN1CCC(N2CCNC2=O)CC1	-3.19%
N#Cc1cn(C2CC2)c(=O)n(CC(O)c2ccccc2F)c1=O (stereo not given)	3.97%
Cc1cnn(CC2CN(CC(=O)Nc3sccc3C#N)CCO2)c1 (stereo not given)	-0.935%
COCc1ccccc1C(=O)N1CCCC(n2nc(C)cc2C)C1 (stereo not given)	-10.5%
Cc1nn(C)c(Cl)c1C(=O)NCC(c1ccsc1)N(C)C (stereo not given)	-10%
Cc1ccc(CNC(=O)NCc2csc(C)n2)cn1	-8.24%
CN(C)c1ccc(C(=O)N2CCN(C(=O)N3CCCCC3)CC2)nn1	-9.14%
CN(Cc1nc2c(cnn2C)c(=O)[nH]1)Cc1ccc(F)cc1F	-1.29%
COc1cc(CNC(C)Cn2cccn2)cc(OC)c1OC (stereo not given)	-4.23%
COCC1COCCC12CCN(S(=O)(=O)c1cccnc1)CC2 (stereo not given)	6.62%
COCCN1CCc2c(cnc(-c3ccccc3)c2C(=O)O)C1	2.24%
CO[C@@H]1CCN(S(=O)(=O)N(C)C)[C@@H]2CN(Cc3cccnc3)C[C@@H]21	-1.91%
Cc1nc(CN2C(=O)CC3(CCN(C(N)=O)CC3)c3ccccc32)cs1	-1.4%
O=C(NC[C@H]1OC[C@@H]2CCN(C3CCOCC3)C[C@@H]21)c1ccncc1	4.98%
COCCN1CC[C@@H]2CN(Cc3cccnc3OC)C[C@@H]2C1	13.6%
CCn1cc2c(n1)C(COC)CN(c1ccc(C)nn1)C2 (stereo not given)	11.6%
O=C(NC1CCCCC1)N1CCC(n2cc3[nH]cccc-3c2=O)CC1	-5.01%
